The text below walks through data of ChEMBL document CHEMBL1147206, “Synthetic cinnamylphenol derivatives as cancer chemopreventive agents” (2007).

Assay [1] deals with Human gammaherpesvirus 4. Kind of assay: TPA-induced EBV early antigen activation in Raji cells at 3.2 nmol relative to control.
The test system of assay [2] is Raji. Briefly: Survival of Raji cells at 3.2 nmol by trypan blue staining method. Type of assay: functional, Homo sapiens. An outline of the steps:
(§1)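 Raji cells (EBV genome-carrying, non-producer) grown to 10⁶ cells/mL, centrifuged, resuspended in RPMI 1640 with 10% FCS, 4 mM n-butyric acid and 32 pmol TPA (20 ng/mL), plus test compound in DMSO (32, 16, 3.2 or 0.32 nmol; 1000–10 mol ratio/TPA). Incubated 37 °C, 48 h; viability counted by hemocytometer with Trypan Blue; ≥60% survival required.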

Assay [3] has as its system Human gammaherpesvirus 4. Kind of assay: TPA-induced EBV early antigen activation in Raji cells at 32 nmol relative to control.
For assay [4], the system named is Raji. Briefly: Survival of Raji cells at 16 nmol by trypan blue staining method. In kind it is functional, Homo sapiens. Summed up:
as §1

The subject of assay [5] is Human gammaherpesvirus 4. Briefly: TPA-induced EBV early antigen activation in Raji cells at 0.32 nmol relative to control.
Assay [6] concerns Raji. Kind of assay: Survival of Raji cells at 0.32 nmol by trypan blue staining method. Type of assay: functional, Homo sapiens. An outline of the steps: as §1
Assay [7] concerns Human gammaherpesvirus 4. Kind of assay: TPA-induced EBV early antigen activation in Raji cells at 16 nmol relative to control.
In assay [8] the test system is Raji. Kind of assay: Survival of Raji cells at 32 nmol by trypan blue staining method. In kind it is functional, Homo sapiens. Summed up:
as §1

`COc1ccc(C/C=C/c2ccccc2)c(OC)c1O`: the EBV-EA activation with Human gammaherpesvirus 4 [1] was determined as 76.9%; in the assay on Human gammaherpesvirus 4 [3], 14.1%; in the assay on Human gammaherpesvirus 4 [5], 100%; with Human gammaherpesvirus 4 [7] it was 41.2%. In addition, the Survival is recorded as more than 80% in the assay with Raji [2], more than 80% with Raji [4], more than 80% in the assay on Raji [6] and 60% in the assay on Raji [8].
For the compound `COc1c(O)ccc(C/C=C/c2ccccc2)c1OC`, the EBV-EA activation in the assay on Human gammaherpesvirus 4 [1] was found to be 74%; with Human gammaherpesvirus 4 [3], 12.5%; in the assay on Human gammaherpesvirus 4 [5], 100%; in the assay on Human gammaherpesvirus 4 [7], 44.3%. The Survival with Raji [2] was more than 80%; with Raji [4] it was more than 80%; with Raji [6], more than 80%; in the assay on Raji [8], 60%.
As to `COc1cc(/C=C/Cc2ccc(OC)c(OCC=C(C)C)c2OCC=C(C)C)ccc1OCC=C(C)C`, the EBV-EA activation is 61.5% in the assay on Human gammaherpesvirus 4 [1], 0% in the assay with Human gammaherpesvirus 4 [3], 83.3% in the assay on Human gammaherpesvirus 4 [5] and 23.6% in the assay on Human gammaherpesvirus 4 [7]. For the same compound, the Survival was more than 80% in the assay with Raji [2], more than 80% with Raji [4], more than 80% in the assay on Raji [6] and 70% in the assay with Raji [8].
For the compound `COc1ccc(C/C=C/c2ccccc2)c(O)c1`, the EBV-EA activation came to 73.7% in the assay on Human gammaherpesvirus 4 [1], 20.7% in the assay on Human gammaherpesvirus 4 [3], 100% in the assay on Human gammaherpesvirus 4 [5] and 45.1% in the assay with Human gammaherpesvirus 4 [7]. The Survival with Raji [2] was more than 80%; in the assay with Raji [4], more than 80%; with Raji [6], more than 80%; in the assay on Raji [8], 60%.
In the case of `COc1cccc(OCC=C(C)C)c1C/C=C/c1ccccc1`, the EBV-EA activation is on record as 68.9% with Human gammaherpesvirus 4 [1], 0% with Human gammaherpesvirus 4 [3], 92.7% in the assay on Human gammaherpesvirus 4 [5] and 30.8% with Human gammaherpesvirus 4 [7]. The Survival is given as more than 80% in the assay on Raji [2], more than 80% in the assay on Raji [4], more than 80% in the assay with Raji [6] and 70% in the assay with Raji [8].
For the compound `COc1c(C/C=C/c2ccccc2)ccc(O)c1O` [HYDROXYOBUSTYRENE], the EBV-EA activation with Human gammaherpesvirus 4 [1] is listed as 71%; in the assay with Human gammaherpesvirus 4 [3] it was 10.2%; in the assay with Human gammaherpesvirus 4 [5], 100%; in the assay with Human gammaherpesvirus 4 [7] it was 41.3%. The Survival with Raji [2] is more than 80%; in the assay on Raji [4], more than 80%; with Raji [6], more than 80%; in the assay on Raji [8], 60%.
On to `COc1ccc(C/C=C/c2ccccc2)c(O)c1OCC=C(C)C`, for which the EBV-EA activation in the assay with Human gammaherpesvirus 4 [1] was found to be 65.6%; with Human gammaherpesvirus 4 [3], 0%; with Human gammaherpesvirus 4 [5] it was 90.8%; in the assay with Human gammaherpesvirus 4 [7], 30.6%. Further, the Survival is more than 80% in the assay on Raji [2], more than 80% in the assay with Raji [4], more than 80% in the assay with Raji [6] and 70% in the assay with Raji [8].
For `COc1cc(/C=C/Cc2ccc(O)c(O)c2OC)ccc1OC(C)=O`, the EBV-EA activation in the assay on Human gammaherpesvirus 4 [1] came to 74%; in the assay with Human gammaherpesvirus 4 [3], 9.4%; in the assay on Human gammaherpesvirus 4 [5], 100%; in the assay with Human gammaherpesvirus 4 [7], 36.1%. The Survival in the assay with Raji [2] was more than 80%; in the assay with Raji [4], more than 80%; in the assay on Raji [6], more than 80%; in the assay on Raji [8], 60%.
For the compound `COc1cc(OCC=C(C)C)ccc1C/C=C/c1ccccc1`, the EBV-EA activation was determined as 65.2% in the assay on Human gammaherpesvirus 4 [1], 0% in the assay with Human gammaherpesvirus 4 [3], 87.6% in the assay on Human gammaherpesvirus 4 [5] and 29.3% in the assay on Human gammaherpesvirus 4 [7]. The Survival with Raji [2] is on record as more than 80%; in the assay with Raji [4] it was more than 80%; in the assay on Raji [6], more than 80%; in the assay with Raji [8], 70%.
As to `COc1ccc(C/C=C/c2ccccc2)c(O)c1OC`, the EBV-EA activation in the assay on Human gammaherpesvirus 4 [1] is given as 76.2%; in the assay on Human gammaherpesvirus 4 [3], 13.3%; with Human gammaherpesvirus 4 [5] it was 100%; in the assay with Human gammaherpesvirus 4 [7] it was 45.5%. Further, the Survival was more than 80% in the assay with Raji [2], more than 80% with Raji [4], more than 80% with Raji [6] and 60% in the assay with Raji [8].
As to `COc1cc(/C=C/Cc2ccc(O)c(O)c2OC)ccc1O`, the EBV-EA activation in the assay with Human gammaherpesvirus 4 [1] was determined as 70.2%; in the assay with Human gammaherpesvirus 4 [3], 7.5%; with Human gammaherpesvirus 4 [5], 95.7%; with Human gammaherpesvirus 4 [7], 43.7%. Further, the Survival with Raji [2] is recorded as more than 80%; in the assay on Raji [4], more than 80%; with Raji [6], more than 80%; with Raji [8], 60%.
For the compound `COc1c(C/C=C/c2ccccc2)cc(C/C=C/c2ccccc2)c(O)c1OC`, the EBV-EA activation is 75.6% in the assay on Human gammaherpesvirus 4 [1], 15.9% in the assay on Human gammaherpesvirus 4 [3], 100% in the assay with Human gammaherpesvirus 4 [5] and 46.4% in the assay on Human gammaherpesvirus 4 [7]. Also, the Survival is reported as more than 80% in the assay on Raji [2], more than 80% with Raji [4], more than 80% with Raji [6] and 60% with Raji [8].
As to `COc1cc(/C=C/Cc2ccc(OC)c(O)c2OCC=C(C)C)ccc1O`, the EBV-EA activation in the assay with Human gammaherpesvirus 4 [1] worked out at 63.2%; in the assay on Human gammaherpesvirus 4 [3], 0%; with Human gammaherpesvirus 4 [5], 88.1%; in the assay on Human gammaherpesvirus 4 [7], 27.8%. In addition, the Survival in the assay with Raji [2] was more than 80%; in the assay with Raji [4], more than 80%; in the assay with Raji [6] it was more than 80%; with Raji [8] it was 70%.
Take `COc1cc(/C=C/Cc2ccc(OC)c(OCC=C(C)C)c2O)ccc1O`: the EBV-EA activation with Human gammaherpesvirus 4 [1] is recorded as 64.2%; with Human gammaherpesvirus 4 [3] it was 0%; with Human gammaherpesvirus 4 [5], 87.1%; with Human gammaherpesvirus 4 [7] it was 28.3%. For the same compound, the Survival in the assay with Raji [2] is more than 80%; in the assay on Raji [4], more than 80%; with Raji [6], more than 80%; in the assay on Raji [8], 70%.
Consider `COc1cc(/C=C/Cc2ccc(OC)c(O)c2O)ccc1O`, for which the EBV-EA activation stood at 73.2% in the assay on Human gammaherpesvirus 4 [1], 8.7% with Human gammaherpesvirus 4 [3], 95.7% with Human gammaherpesvirus 4 [5] and 45.5% in the assay on Human gammaherpesvirus 4 [7]. Besides, the Survival in the assay on Raji [2] is more than 80%; in the assay on Raji [4] it was more than 80%; in the assay on Raji [6], more than 80%; in the assay on Raji [8], 60%.
Turning to `COc1ccc(C/C=C/c2ccccc2)c(O)c1O`, the EBV-EA activation in the assay on Human gammaherpesvirus 4 [1] was 71.5%; with Human gammaherpesvirus 4 [3], 10.8%; in the assay on Human gammaherpesvirus 4 [5], 100%; in the assay on Human gammaherpesvirus 4 [7] it was 42.5%. In addition, the Survival in the assay with Raji [2] is reported as more than 80%; with Raji [4] it was more than 80%; with Raji [6], more than 80%; in the assay with Raji [8] it was 60%.
In the case of `COc1cc(O)ccc1C/C=C/c1ccccc1`, the EBV-EA activation in the assay on Human gammaherpesvirus 4 [1] amounted to 73.2%; in the assay with Human gammaherpesvirus 4 [3], 18.1%; in the assay on Human gammaherpesvirus 4 [5], 100%; in the assay with Human gammaherpesvirus 4 [7], 44.7%. Also, the Survival in the assay with Raji [2] is more than 80%; in the assay on Raji [4] it was more than 80%; in the assay on Raji [6], more than 80%; with Raji [8], 60%.
